Common to all, as to assay type: functional
For test [1], the system named is Pseudomonas aeruginosa. Kind of test: Bactericidal activity against Pseudomonas aeruginosa PAO1 ATCC 15692 at 50 ug/ml measured after 1 hr by serial dilution method relative to control.
The subject of test [2] is Pseudomonas aeruginosa. Kind of test: Bactericidal activity against Pseudomonas aeruginosa PAO1 ATCC 15692 at 50 ug/ml measured after 3 hrs by serial dilution method relative to control.
Test [3] relates to Staphylococcus aureus. Kind of test: Bactericidal activity against Staphylococcus aureus ATCC 25923 at 100 ug/ml measured after 6 hrs by serial dilution method relative to control.
The subject of test [4] is Staphylococcus aureus. The test is described as follows: Bactericidal activity against Staphylococcus aureus ATCC 25923 at 100 ug/ml measured after 24 hrs by serial dilution method relative to control.
For test [5], the system named is Mycolicibacterium smegmatis. The test is described as follows: Antibacterial activity against Mycobacterium smegmatis MC2 155 ATCC 700084 assessed as colony forming units at 50 ug/ml measured after 24 hrs by serial dilution method (reference value: 84 +/- 4.35 10^3CFU). The method, boiled down:
(§1)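 Bacteria were exposed to test compound over a range of µg/ml concentrations. Viable bacteria were counted by colony forming unit (CFU) assay at set time points (6 h and 24 h for M. smegmatis and S. aureus strains), and untreated bacteria served as the control. Percentage of population killed was calculated relative to the untreated control. Values are means ± S.D of three independent trials.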

Test [6] has as its system Pseudomonas aeruginosa. Kind of test: Antibacterial activity against Pseudomonas aeruginosa PAO1 ATCC 15692 assessed as colony forming units at 100 ug/ml measured after 3 hr by serial dilution method (reference value: 141.66 +/- 7.5 10^8CFU).
The subject of test [7] is Staphylococcus aureus. Kind of test: Antibacterial activity against Staphylococcus aureus ATCC 25923 assessed as colony forming units at 100 ug/ml measured after 6 hrs by serial dilution method (reference value: 65.66 +/- 3.51 10^6CFU).
Test [8] has as its system Staphylococcus aureus. The test is described as follows: Antibacterial activity against Staphylococcus aureus ATCC 25923 assessed as colony forming units at 50 ug/ml measured after 24 hrs by serial dilution method (reference value: 77.66 +/- 5.13 10^6CFU).
The test system of test [9] is Staphylococcus aureus. The test is described as follows: Antibacterial activity against methicillin-resistant Staphylococcus aureus ATCC 43300 assessed as colony forming units at 1 ug/ml measured after 24 hrs by serial dilution method (reference value: 74 +/- 2 10^6CFU). The method, boiled down:
as §1

The subject of test [10] is Pseudomonas aeruginosa. Kind of test: Bactericidal activity against Pseudomonas aeruginosa PAO1 ATCC 15692 at 10 to 50 ug/ml measured after 1 hrs by serial dilution method relative to control.
The test system of test [11] is Pseudomonas aeruginosa. Kind of test: Bactericidal activity against Pseudomonas aeruginosa PAO1 ATCC 15692 at 50 to 100 ug/ml measured after 3 hrs by serial dilution method relative to control.
In test [12] the test system is Staphylococcus aureus. Kind of test: Bactericidal activity against Staphylococcus aureus ATCC 25923 at 1 to 10 ug/ml measured after 6 hrs by serial dilution method relative to control.
Test [13] has as its system Staphylococcus aureus. The test is described as follows: Bactericidal activity against Staphylococcus aureus ATCC 25923 at 200 ug/ml measured after 6 hrs by serial dilution method relative to control.
Test [14] has as its system Staphylococcus aureus. The test is described as follows: Antibacterial activity against methicillin-resistant Staphylococcus aureus ATCC 43300 assessed as colony forming units at 200 ug/ml measured after 6 hrs by serial dilution method (reference value: 64.33 +/- 3.51 10^6CFU). The method, boiled down: as §1

For `O=C(/C=C/c1ccc(O)c(O)c1)Nc1ccccc1Nc1ccccc1`, the Activity in test [1] amounted to 58.9%; in test [2], 62.1%; in test [3], 92.3%; in test [4], 84.9%; in test [5] it was 18.33 ×10³ CFU; in [6], 32.66 ×10⁸ CFU. The Activity in test [7] is on record as 5 ×10⁶ CFU; in test [8] it was 24.66 ×10⁶ CFU; in test [9], 60 ×10⁶ CFU.

`Cc1ccc(O)c(NC(=O)/C=C/c2ccc(O)c(O)c2)c1`: the Activity is listed as 50% in [10]; 50% in test [11]; 60.9% in test [12]; 93.8% in test [13]; 45.66 ×10³ CFU in test [5]; 69.66 ×10⁸ CFU in [6]. The Activity in test [7] stood at 14 ×10⁶ CFU; in test [8] it was 8 ×10⁶ CFU; in [14], 6.66 ×10⁶ CFU; in test [9], 54.33 ×10⁶ CFU.

(Values after ChEMBL document CHEMBL3868627, “Radical scavenging and antibacterial activity of caffemides against gram positive, gram negative and clinical drug resistance bacteria” (Bioorg Med Chem Lett, 2016).)
